# Laboratory results: ChEMBL document CHEMBL4321820, “Identification and Optimization of Mechanism-Based Fluoroallylamine Inhibitors of Lysyl Oxidase-like 2/3” (J Med Chem, 2019)
# Tests used:
# Protein-lysine 6-oxidase = target: T1, Protein-lysine 6-oxidase (Bos taurus, UniProt P33072); assay: Inhibition of LOX in bovine aorta using putrescine as substrate preincubated with enzyme for 30 mins followed by substrate addition and measured every 2.5 mins for 30 mins by Amplex-Red oxidation assay; type: tissue-based; settings: read-out: pIC50 (converted)
# T1 sequence (P33072 whole entry): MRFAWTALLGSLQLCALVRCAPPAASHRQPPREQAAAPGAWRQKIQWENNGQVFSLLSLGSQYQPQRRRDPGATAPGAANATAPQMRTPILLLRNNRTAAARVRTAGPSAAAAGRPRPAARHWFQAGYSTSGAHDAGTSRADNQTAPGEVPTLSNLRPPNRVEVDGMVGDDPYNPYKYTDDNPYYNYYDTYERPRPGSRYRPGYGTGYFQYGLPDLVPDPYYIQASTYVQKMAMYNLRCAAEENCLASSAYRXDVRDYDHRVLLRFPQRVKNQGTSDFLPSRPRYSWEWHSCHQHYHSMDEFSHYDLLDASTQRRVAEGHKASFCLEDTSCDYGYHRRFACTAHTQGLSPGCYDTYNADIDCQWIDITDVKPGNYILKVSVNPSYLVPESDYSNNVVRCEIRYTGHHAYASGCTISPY
# Outline: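 LOX extracted from calf aorta after PBS washing with 4 M urea/50 mM borate pH 8.2, concentrated on 10 kDa filters into 1.2 M urea/borate with protease inhibitors. Preincubated 30 min at 37 °C with compound, then Amplex Red/HRP with 10 mM putrescine; fluorescence read every 2.5 min for 30 min.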
# Lysyl oxidase homolog 2 = target: T2, Lysyl oxidase homolog 2 (Homo sapiens, UniProt Q9Y4K0); assay: Inhibition of recombinant human C-terminal His-tagged […] (1-774 residues) expressed in mouse myeloma cells using putrescine as substrate preincubated with enzyme for 30 mins followed by substrate addition and measured every 2.5 mins for 30 mins by Amplex-Red oxidation assay; settings: read-out: pIC50 (converted)
# T2 sequence (Q9Y4K0 whole entry): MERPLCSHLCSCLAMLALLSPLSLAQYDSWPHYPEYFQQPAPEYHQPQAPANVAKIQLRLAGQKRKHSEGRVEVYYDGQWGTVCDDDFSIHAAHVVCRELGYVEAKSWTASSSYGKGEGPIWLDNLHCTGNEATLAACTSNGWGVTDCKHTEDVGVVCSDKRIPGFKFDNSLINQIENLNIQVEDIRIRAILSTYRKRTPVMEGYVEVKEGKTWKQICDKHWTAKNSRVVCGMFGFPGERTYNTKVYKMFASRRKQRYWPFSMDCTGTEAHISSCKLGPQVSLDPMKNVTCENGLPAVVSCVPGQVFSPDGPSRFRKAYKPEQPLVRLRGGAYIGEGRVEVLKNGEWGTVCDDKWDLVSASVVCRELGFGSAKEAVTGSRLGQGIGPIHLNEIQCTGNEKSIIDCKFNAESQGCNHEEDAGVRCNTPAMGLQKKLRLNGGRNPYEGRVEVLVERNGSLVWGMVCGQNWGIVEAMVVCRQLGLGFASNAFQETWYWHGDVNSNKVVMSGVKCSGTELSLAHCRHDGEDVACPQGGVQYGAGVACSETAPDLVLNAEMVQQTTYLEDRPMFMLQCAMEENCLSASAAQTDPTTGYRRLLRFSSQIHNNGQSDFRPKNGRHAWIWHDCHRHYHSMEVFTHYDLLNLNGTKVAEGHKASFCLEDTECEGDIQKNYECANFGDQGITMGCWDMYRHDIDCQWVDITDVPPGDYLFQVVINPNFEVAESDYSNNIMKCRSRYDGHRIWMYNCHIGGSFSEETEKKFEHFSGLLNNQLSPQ
# Outline: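 LOXL2 enzyme preincubated with compound for 30 min at 37 °C, then Amplex Red (120 µM) / HRP (1.5 U/mL) mix containing 5 mM putrescine added. Buffer: 1.2 M urea, 50 mM sodium borate, pH 8.2. H2O2 fluorescence (ex 565/em 590) read every 2.5 min for 30 min at 37 °C; BAPN 100 µM as positive control; n≥2.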
# [1] = Substrate activity at AOC4 in dog serum assessed as compound oxidation by measuring oxidative turnover at 30 uM measured for 40 mins by horseradish peroxidase-coupled amplex red reagent-based fluorometric assay relative to DMSO; type: ADME, cell-free, Canis lupus familiaris
# Outline: (§1)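 Compound oxidation measured without substrate by peroxidase-coupled fluorometric read-out of resorufin formation over 40 min at 37 °C in HEPES buffer. Amplex Red 20 µM, HRP 4 U/ml, test compound at final 30 µM. Enzyme source was human recombinant SSAO or AOC4 from diluted dog serum. Benzylamine at 600 µM served as positive control. Signal is expressed relative to DMSO-only background, so a value near 1 means no turnover.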
# [2] = target: T3, Amine oxidase [copper-containing] 3 (Homo sapiens, UniProt Q16853); assay: Substrate activity at recombinant human SSAO assessed as compound oxidation by measuring oxidative turnover at 30 uM measured for 40 mins by horseradish peroxidase-coupled amplex red reagent-based fluorometric assay relative to DMSO; type: ADME; outline: as §1
# T3 sequence (Q16853 whole entry): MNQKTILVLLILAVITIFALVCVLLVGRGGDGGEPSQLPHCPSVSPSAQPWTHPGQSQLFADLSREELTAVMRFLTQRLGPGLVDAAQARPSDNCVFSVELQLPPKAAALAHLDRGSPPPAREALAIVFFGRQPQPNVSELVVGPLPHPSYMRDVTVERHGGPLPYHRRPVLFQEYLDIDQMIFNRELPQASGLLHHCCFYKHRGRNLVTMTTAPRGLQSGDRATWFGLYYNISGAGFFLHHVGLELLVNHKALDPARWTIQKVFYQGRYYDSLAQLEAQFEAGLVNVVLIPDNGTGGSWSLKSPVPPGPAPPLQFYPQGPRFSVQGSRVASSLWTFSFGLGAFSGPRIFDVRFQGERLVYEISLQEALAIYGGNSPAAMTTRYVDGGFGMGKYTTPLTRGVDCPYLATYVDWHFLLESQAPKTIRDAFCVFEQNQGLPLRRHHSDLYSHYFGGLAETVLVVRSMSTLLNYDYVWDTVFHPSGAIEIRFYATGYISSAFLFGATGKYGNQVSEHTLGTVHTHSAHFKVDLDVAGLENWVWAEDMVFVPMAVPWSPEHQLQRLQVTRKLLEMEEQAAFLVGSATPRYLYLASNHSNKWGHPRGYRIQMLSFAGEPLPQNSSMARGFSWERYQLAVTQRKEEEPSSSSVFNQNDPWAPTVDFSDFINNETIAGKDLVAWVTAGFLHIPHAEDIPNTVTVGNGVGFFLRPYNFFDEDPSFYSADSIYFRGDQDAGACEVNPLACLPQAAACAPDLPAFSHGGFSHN
# [3] = Selectivity index, ratio of IC50 for recombinant human C-terminal His-tagged […] (1-774 residues) expressed in mouse myeloma cells to IC50 for LOX in bovine aorta
# [4] = target: T3, Amine oxidase [copper-containing] 3; assay: Inhibition of recombinant human SSAO using benzylamine as substrate preincubated with enzyme for 30 mins followed by substrate addition and measured every 2.5 mins for 30 mins by Amplex-Red oxidation assay; settings: read-out: pIC50 (converted)
# [5] = target: T4, Amine oxidase [flavin-containing] B (Homo sapiens, UniProt P27338); assay: Inhibition of recombinant human MAOB expressed in baculovirus infected in BTI cells using benzylamine as substrate preincubated with enzyme for 30 mins followed by substrate addition and measured every 2.5 mins for 30 mins by Amplex-Red oxidation assay; settings: read-out: pIC50 (converted)
# T4 sequence (P27338 whole entry): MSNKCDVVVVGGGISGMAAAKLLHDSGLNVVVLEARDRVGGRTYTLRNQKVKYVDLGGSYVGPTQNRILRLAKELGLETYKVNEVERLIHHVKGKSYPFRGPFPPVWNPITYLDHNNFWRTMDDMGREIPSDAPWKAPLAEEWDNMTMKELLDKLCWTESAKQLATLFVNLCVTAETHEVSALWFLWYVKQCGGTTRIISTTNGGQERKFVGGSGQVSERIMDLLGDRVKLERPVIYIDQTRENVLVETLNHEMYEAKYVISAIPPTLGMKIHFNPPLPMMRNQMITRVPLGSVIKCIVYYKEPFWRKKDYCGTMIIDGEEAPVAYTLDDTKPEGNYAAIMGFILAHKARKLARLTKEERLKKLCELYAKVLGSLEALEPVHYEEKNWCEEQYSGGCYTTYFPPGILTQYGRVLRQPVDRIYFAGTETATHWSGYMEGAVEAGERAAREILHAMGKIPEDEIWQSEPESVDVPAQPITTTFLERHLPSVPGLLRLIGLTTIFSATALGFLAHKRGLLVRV
IC50 (Protein-lysine 6-oxidase),IC50 (Lysyl oxidase homolog 2),fold change (FC) [1],fold change (FC) [2],IC50 [4],IC50 [5],SMILES,IC50 ratio [3]
1580 nM,25.1 nM,1,1.2,,,Cc1c(-c2cccc(S(=O)(=O)N(C)C)c2)c2cc(C(=O)N(C)C)ccc2n1C/C(F)=C/CN.Cl,
631 nM,200 nM,,,,,CS(=O)(=O)c1ccc(OCc2cn(C/C(F)=C/CN)nn2)cc1,
1260 nM,20 nM,6.4,1.6,,,Cc1c(-c2cccc(S(=O)(=O)N(C)C)c2)c2ncccc2n1C/C(F)=C/CN.Cl,70
794 nM,63.1 nM,1.1,1,,,Cc1c(-c2cccc(S(=O)(=O)N(C)C)c2)c2ccc(C(=O)N(C)C)cc2n1C/C(F)=C/CN.Cl,
3160 nM,126 nM,1.1,1.2,,,Cc1c(-c2cccc(S(=O)(=O)N(C)C)c2)c2cc(Cl)ccc2n1C/C(F)=C/CN.Cl,
3160 nM,794 nM,,2.8,,,Cc1c(-c2ccc(S(=O)(=O)N(C)C)cc2)c2ccccc2n1C/C(F)=C/CN.Cl,
794 nM,126 nM,,> 4,,,CN(C)S(=O)(=O)c1ccc(-c2cn(C/C(F)=C/CN)nn2)cc1.Cl,
1000 nM,794 nM,,,,,CS(=O)(=O)c1cccc(OCc2cn(C/C(F)=C/CN)nn2)c1,
1260 nM,50.1 nM,1.1,1,,,Cc1c(-c2cccc(S(=O)(=O)N(C)C)c2)c2cc(O)ccc2n1C/C(F)=C/CN.Cl,
1000 nM,20 nM,1.5,1,,,Cc1c(-c2cccc(S(=O)(=O)N(C)C)c2)c2cc(NS(C)(=O)=O)ccc2n1C/C(F)=C/CN.Cl,
501 nM,316 nM,,,,,NC/C=C(\F)Cn1cc(COc2ccccc2)nn1,
15800 nM,501 nM,1,1.1,,,Cc1c(-c2cccc(S(=O)(=O)N(C)C)c2)c2ccc(C(=O)O)cc2n1C/C(F)=C/CN.Cl,
398 nM,316 nM,,,> 3160 nM,,C[C@H](NS(=O)(=O)c1ccc(OC/C(F)=C/CN)cc1)c1ccccc1,
501 nM,794 nM,,,,,CC(C)(C)c1ccc(OCc2cn(C/C(F)=C/CN)nn2)cc1,
794 nM,50.1 nM,,> 4,> 31600 nM,126 nM,CN(C)S(=O)(=O)c1ccc(OCc2cn(C/C(F)=C/CN)nn2)cc1.Cl,
2000 nM,2510 nM,,,50.1 nM,,C[C@H](NS(=O)(=O)c1ccc(OC/C(F)=C\CN)cc1)c1ccccc1,
3160 nM,2000 nM,,,,,CS(=O)(=O)c1ccccc1OCc1cn(C/C(F)=C/CN)nn1,
501 nM,20 nM,,> 4,,,CN(C)S(=O)(=O)c1ccc(NCc2cn(C/C(F)=C/CN)nn2)cc1.Cl,
20000 nM,3160 nM,1.4,1.1,,,Cc1c(-c2cccc(S(=O)(=O)N(C)C)c2)c2cccc(C(=O)N(C)C)c2n1C/C(F)=C/CN.Cl,
1580 nM,79.4 nM,1.6,4.6,,,COc1ccc2c(c1)c(-c1cccc(S(=O)(=O)N(C)C)c1)c(C)n2C/C(F)=C/CN.Cl,
631 nM,12.6 nM,,> 4,,,CN(C)S(=O)(=O)c1ccc(Cc2cn(C/C(F)=C/CN)nn2)cc1.Cl,
2000 nM,100 nM,,> 4,,,CN(C)S(=O)(=O)c1cccc(-c2ccn(C/C(F)=C/CN)c2)c1.Cl,
15800 nM,126 nM,1,,,,Cc1c(-c2cccc(S(=O)(=O)N(C)C)c2)c2cc(-c3nnn[nH]3)ccc2n1C/C(F)=C/CN.Cl,
398 nM,5.01 nM,1.3,1.3,,,Cc1c(-c2cccc(S(=O)(=O)N(C)C)c2)c2cc(S(C)(=O)=O)ccc2n1C/C(F)=C/CN.Cl,
3160 nM,794 nM,,,,,CN(C)C(=O)c1ccc(OCc2cn(C/C(F)=C/CN)nn2)cc1,
794 nM,251 nM,,> 4,,,CN(C)S(=O)(=O)c1ccc(-c2ccn(C/C(F)=C/CN)c2)cc1.Cl,
